# Source: PubChem BioAssay AID504412 (Broad Institute, 2011)
# The source made the active and inactive calls.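 Rule for the calls: active = activation of at least 10% at the 50 µM dose, scaled between neutral and positive controls; inactive = the rest.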
# Test: cytochrome c release from CHL-1 A1-2A-BIM mitochondria, confirmation, orthogonal assay for A1 inhibitor project, biochemical, isolated mitochondria, cytochrome c ELISA, dry powder (AID 504412)
# Settings: stronger effect = higher value
# How it was run: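 System: A1-2A-BIM CHL-1 cell mitochondria; times: compound treatment 30 min, 30 °C; medium: trehalose AT buffer, pH 7.7, 80 mM KCl; controls: DMSO low, DMSO with tBid high; technique: cytochrome c ELISA, A450 with 540 nm correction; evaluation: cytochrome c freed from mitochondria into supernatant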
compound,measurement,setting,value
Cn1c(=O)c([N+](=O)[O-])c(Cl)c2ccccc21,activation,at 50 µM,25.6% (active)
same,activation,"cytochrome c release, at 10 µM",10.1%
